The source of these data is PMC7117380 (Veterinary Microbiology, 2017).

One series concerns the target T1, PRRSV 3CLSP (nsp4) (Porcine reproductive and respiratory syndrome virus, UniProt A1E8J1).
T1 sequence (A1E8J1 1780-1983): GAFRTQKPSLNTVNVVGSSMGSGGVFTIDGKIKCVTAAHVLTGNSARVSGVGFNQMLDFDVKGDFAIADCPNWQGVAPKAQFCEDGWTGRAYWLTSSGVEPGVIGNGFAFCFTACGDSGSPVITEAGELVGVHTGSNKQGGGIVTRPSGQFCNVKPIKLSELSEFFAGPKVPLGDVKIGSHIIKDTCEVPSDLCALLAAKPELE
Kind of series: FRET assay of PRRSV 3CLSP. In kind it is biochemical.

The target of a further series is T2, PEDV 3CL protease (nsp5) (Porcine epidemic diarrhea virus, UniProt P0C6Y4).
T2 sequence (P0C6Y4 2998-3299 limits assumed): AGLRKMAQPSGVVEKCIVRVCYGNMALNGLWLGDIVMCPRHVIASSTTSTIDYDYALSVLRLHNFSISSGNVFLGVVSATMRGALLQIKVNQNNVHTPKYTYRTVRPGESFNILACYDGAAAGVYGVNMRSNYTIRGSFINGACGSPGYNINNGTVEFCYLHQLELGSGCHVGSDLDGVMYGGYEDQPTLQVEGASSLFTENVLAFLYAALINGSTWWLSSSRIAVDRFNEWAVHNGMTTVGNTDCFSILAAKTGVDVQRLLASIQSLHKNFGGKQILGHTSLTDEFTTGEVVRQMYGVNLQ
Briefly: FRET assay of PEDV 3CL protease. In kind it is biochemical. A digest of the protocol:
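The assay used purified PEDV nsp5 (3CL protease) at 0.25 μM final and substrate Dabcyl-YNSTLQ↓AGLRKM-E-Edans at 10 μM. Test compound (6.25–500 μM) was preincubated with enzyme for 20 min at 37 °C, then incubated with substrate for 60 min at 37 °C. Fluorescence was read at ex 340/em 485, minus a no-protease background. Inhibition % came from the 60–0 min RFU change against control, and IC50 from nonlinear regression of triplicate runs.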

The next series is described as follows: in vitro. The following applies: African green monkey. In kind it is cell-based.
A short description of another series: Cell viability assay. In kind it is cell-based. The following applies: African green monkey, Vero cells. The procedure, abridged: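 Confluent Vero cells in DMEM with 10% FBS at 37 °C, 5% CO2 were exposed to test compound at 50–500 μM for 72 h, with 0.1% DMSO as control. Viability was read by CellTiter-Glo luminescence. CC50 was fitted in GraphPad Prism from triplicate experiments (±SD).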

Series [1] relates to PRRSV (HP-PRRSV WUH3 strain). Kind of series: TCID50 assay for PRRSV replication in MARC-145 cells. In kind it is cell-based, porcine reproductive and respiratory syndrome virus. Conditions: for Inhibition of PRRSV infection: 100 μM.
Series [2] concerns PRRSV nucleocapsid (N) protein. Briefly: Western blot of PRRSV nucleocapsid. In kind it is cell-based, porcine reproductive and respiratory syndrome virus. Conditions: MARC-145 cells; for PRRSV N protein detection (western blot): 100 μM; for PRRSV N protein level (western blot), dose response: 6.25–200 μM, 36 h.
In series [3] the test system is PEDV nucleocapsid (N) protein. Kind of series: Western blot of PEDV nucleocapsid. In kind it is cell-based, porcine epidemic diarrhea virus. The following applies: Vero cells.
In a further series the test system is PEDV (FJZZ strain). Briefly: TCID50 assay for PEDV replication in Vero cells. In kind it is cell-based, porcine epidemic diarrhea virus.
In the next series the target is T3, EAV 3CLSP (nsp4) (Equine arteritis virus, UniProt P19811).
T3 sequence (P19811 1065-1268 limits assumed): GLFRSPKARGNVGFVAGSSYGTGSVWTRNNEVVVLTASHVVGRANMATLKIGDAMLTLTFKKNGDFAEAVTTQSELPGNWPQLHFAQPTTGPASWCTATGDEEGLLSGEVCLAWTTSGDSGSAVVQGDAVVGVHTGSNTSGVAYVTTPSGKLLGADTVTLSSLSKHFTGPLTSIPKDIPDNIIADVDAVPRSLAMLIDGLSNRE
Briefly: FRET assay of EAV 3CLSP. In kind it is biochemical. The following applies: 1 μM substrate, 12.5-500 μM compound.

A value given as a limit tells only on which side of the number the result lay.

The compound `Cc1ccc(C(=O)c2ccc(O)cc2O)cc1` [Compound 2, (2,4-dihydroxyphenyl) (4-methylphenyl)methanone] registered an IC50 against PRRSV 3CLSP (nsp4) of 144 µM. The same compound showed an IC50 on PEDV 3CL protease (nsp5) of 37.8 µM. The same compound came in with a CC50 in “in vitro” of 480 µM. Also, in “Cell viability assay”, the CC50 at 72 h was above 500 µM. Besides, in [1], the “Inhibition of PRRSV infection” value is recorded as “strongly inhibited PRRSV infection”. For the same compound, in series [2], the “PRRSV N protein detection (western blot)” value is given as “no viral N protein was detectable” and the “PRRSV N protein level (western blot), dose response” value (“PRRSV N protein level” for short) is recorded as “decreased”. Moreover, in [3], the “PEDV N protein level (western blot), dose response” value is given as “decreased”.
Consider `Cc1cccc(C)c1C(=O)c1ccc(O)cc1O` [Compound 3, (2,4-dihydroxyphenyl)(2,6-dimethylphenyl)methanone], for which half-maximal inhibition at PRRSV 3CLSP (nsp4) (IC50) required 116 µM. At PEDV 3CL protease (nsp5), this compound registered an IC50 of 23.4 µM. The compound also gave a CC50 in “in vitro” of 483 µM. Further, the CC50 at 72 h in “Cell viability assay” was above 500 µM. Further, the “Inhibition of PRRSV infection” value in [1] is reported as “strongly inhibited PRRSV infection”. For the same compound, the “PRRSV-3CLpro SI values (selectivity index)” value in [1] (PRRSV) was around 8.5. Also, in the series with PEDV (FJZZ strain), the “PEDV-3CLpro SI values (selectivity index)” value is around 9.02. In addition, in series [2], the “PRRSV N protein detection (western blot)” value is on record as “no viral N protein was detectable” and the “PRRSV N protein level” value was “decreased”. Besides, in [3], the “PEDV N protein level (western blot), dose response” value was “decreased”. The “Protease activity of EAV 3CLSP” value at EAV 3CLSP (nsp4) is “inhibited”.
`Cc1ccncc1` [Compound 4, 4-methylpyridine]: the values for the IC50 against PRRSV 3CLSP (nsp4) and on PEDV 3CL protease (nsp5) were 148 µM and above 500 µM, respectively. The “Suppression of PRRSV replication (western blot)” value in series [2] is listed as “did not substantially suppress PRRSV replication”.
At PRRSV 3CLSP (nsp4), `CC1CCN(c2ncnc3ccccc23)CC1` [Compound 5, 4-(4-methylpiperidin-1-yl)quinazoline] had an IC50 of 173 µM. In the series “in vitro”, this compound returned a CC50 above 500 µM and a viability at 72 h, 500 µM above 60%. In addition, the “PRRSV N protein level” value in [2] is “decreased”.
